MEKK3 PB1 HTS = MEKK3-MEK5 PB1 interaction, increase or decrease; Q99759; bead-based flow cytometry, Alexa488-MEK5 binding to MEKK3; actives lie on both sides; 0 = blocked by unlabeled MEK5, 100 = vehicle; binding response (% of control), % at 10 µM; hit rate 1.4% among 290,000;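 active means binding response more than 3 SD above or below the average of its plate-row segment, actives on both sides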;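 further: Alexa488 bead fluorescence after subtracting the streptavidin-only scavenger bead signal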
Target sequence (Q99759 whole entry, looked up): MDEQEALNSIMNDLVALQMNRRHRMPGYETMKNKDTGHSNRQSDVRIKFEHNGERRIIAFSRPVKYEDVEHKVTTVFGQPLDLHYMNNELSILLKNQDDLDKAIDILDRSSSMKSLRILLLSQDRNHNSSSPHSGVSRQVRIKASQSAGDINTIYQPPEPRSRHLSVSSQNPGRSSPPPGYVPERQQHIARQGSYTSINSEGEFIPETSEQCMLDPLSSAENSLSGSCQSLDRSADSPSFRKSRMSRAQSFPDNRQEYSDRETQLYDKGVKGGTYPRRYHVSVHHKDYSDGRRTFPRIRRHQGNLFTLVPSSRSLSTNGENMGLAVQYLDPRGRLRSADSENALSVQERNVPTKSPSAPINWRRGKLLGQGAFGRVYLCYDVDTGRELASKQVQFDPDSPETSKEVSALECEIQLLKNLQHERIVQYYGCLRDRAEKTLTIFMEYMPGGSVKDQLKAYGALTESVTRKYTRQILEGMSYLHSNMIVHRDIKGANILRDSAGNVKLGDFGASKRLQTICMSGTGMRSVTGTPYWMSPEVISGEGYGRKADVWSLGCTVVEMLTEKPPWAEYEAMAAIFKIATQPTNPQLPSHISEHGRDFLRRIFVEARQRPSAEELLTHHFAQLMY
MEKK2mut PB1 HTS = signal of MEK5 binding to mutant human MEKK2 PB1 domain | bead flow cytometry, Alexa488-MEK5 binding to MEKK2 mutant | AID 1530 | percent response, % at 10 µM | hit rate 0.35% among 290,000; in the data active means percent response above about 24%, passing the limit was not always enough
MEKK2wt PB1 HTS = raises or lowers MEK5 binding to wildtype human MEKK2 PB1 domain; Q9Y2U5; bead flow cytometry, Alexa488-MEK5 binding to MEKK2 WT; actives lie on both sides; binding response (% of control), % at 10 µM; hit rate 1.1% among 290,000; AID 1531; in the data active means binding response below about 67% or above about 130%
Arr AP2 block = blocks beta-arrestin peptide binding to AP2 adaptin | inhibition, % at 10 µM | hit rate 0.31% among 340,000 | AID 504490 | FITC-arrestin peptide / GST-AP2 beads, flow cytometry; AP2 beta2 appendage carries R879A mutation;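 active means inhibition above a set limit, near 3 SD of compounds lacking own fluorescence, cut at about 54% in these data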;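 further: plate controls were DMSO wells for no effect and 5 µM unlabelled arrestin peptide for full effect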
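Test system: GST-tagged AP2 beta2-adaptin appendage (R879A) on 4 µm glutathione beads; also added: fluorescein-tagged arrestin peptide at 50 nM final; timing: 12 min plus 1 h, RT; signal: flow cytometry, FL1 (488/535 nm); read-out: percent drop in bead-associated FITC signal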
MEKK2wt confirm = raises or lowers MEK5 binding to wildtype human MEKK2, retest; binding response (% of control), % at 10 µM; hit rate 2.4% among 5,900; bead flow cytometry, Alexa488-MEK5 binding to MEKK2 WT; actives lie on both sides; shares compounds with MEKK3 PB1 HTS; in the data active means binding response below about 16% or above about 210%; inactive means in between
MEKK2mut-MEK5 = signal of MEK5 binding to mutant human MEKK2, retest. hit rate 2% among 5,900. percent response, % at 10 µM. bead flow cytometry, Alexa488-MEK5 binding to MEKK2 mutant. shares compounds with MEKK3 PB1 HTS; in the data active means percent response mostly above about 71%, no sharp cut-off; inactive means mostly below about 38%;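 further: higher means compound restores mutant binding toward wildtype level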
MEKK3-MEK5 inh = confirmation of inhibitors of MEK5 binding to human MEKK3; hit rate 1.8% among 5,900; shares compounds with MEKK3 PB1 HTS; bead flow cytometry, Alexa488-MEK5 binding to MEKK3; hits give low values; binding response (% of control), % at 10 µM;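 active means binding response below 72% of control, or above a set upper limit, though filed actives all read lower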;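 further: 100% = DMSO only wells and 0% = binding blocked by excess unlabeled MEK5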
Numbers without * were called inactive; ! = repeats disagree; [ ] = dose if it differs, or a comment. Compounds with a hit are over-represented: about 2.3% of the library has one in this group of screens.

What do the screens show for `CCc1ccc(Nc2n[n+](-c3ccccc3)c(-c3ccc(OCc4ccccc4)cc3)s2)cc1`?
MEKK3 PB1 HTS: 111.0; MEKK2mut PB1 HTS: 107.0*; MEKK2wt PB1 HTS: 220.0*; Arr AP2 block: 1.8; MEKK2wt confirm: 209.0*; MEKK2mut-MEK5: 82.0*; MEKK3-MEK5 inh: 114.0

How did CC(=O)N1N=C(c2cccc(NS(C)(=O)=O)c2)CC1c1ccc2c(c1)OCO2 (stereo not given) do in these assays?
MEKK3 PB1 HTS: 99.0; MEKK2mut PB1 HTS: 3.0; MEKK2wt PB1 HTS: 106.0; Arr AP2 block: 5.2

How did CCOC(=O)[C@@H]1[C@H]2COc3cc(OC)ccc3[C@@H]2N2C(=O)N(c3ccccc3)C(=O)[C@]12C do in these assays?
Arr AP2 block: 25.5

What do the screens show for `CC(C)Cn1c(N)c(C(=O)COC(=O)c2cc(S(=O)(=O)N3CCOCC3)ccc2Br)c(=O)n(C)c1=O`?
Arr AP2 block: 40.1

What do the screens show for `COc1ccc(C)cc1NC(=O)CC(NC(C)=O)c1ccccc1` (stereo not given)?
MEKK3 PB1 HTS: 135.0*; MEKK2mut PB1 HTS: 1.0; MEKK2wt PB1 HTS: 116.0; Arr AP2 block: -6.9; MEKK2wt confirm: 102.0; MEKK2mut-MEK5: -7.0; MEKK3-MEK5 inh: 99.0

What do the screens show for `CCCCN(CC)CCNC(=O)c1cc2c(-c3ccccc3F)nn(C)c2s1`?
MEKK3 PB1 HTS: 106.0; MEKK2mut PB1 HTS: 17.0; MEKK2wt PB1 HTS: 126.0; Arr AP2 block: 9.6

How did COc1ccc(-c2[nH]ncc2CN(C)Cc2nonc2C)c(OC)c1 do in these assays?
MEKK3 PB1 HTS: 101.0; MEKK2mut PB1 HTS: -2.0; MEKK2wt PB1 HTS: 97.0; Arr AP2 block: 13.5

Results for CCCCC(=O)N(c1ccc(C)c(C)c1)C1C=CS(=O)(=O)C1 (stereo not given) ?
MEKK3 PB1 HTS: 1.0*[inhibitor]; MEKK2mut PB1 HTS: -22.0; MEKK2wt PB1 HTS: -7.0*[inhibitor]; Arr AP2 block: 12.9; MEKK2wt confirm: 99.0; MEKK2mut-MEK5: -5.0; MEKK3-MEK5 inh: 101.0

Results for COc1ccccc1Nc1nnc(SCc2cc(=O)n3cc(C)ccc3n2)s1 ?
MEKK3 PB1 HTS: 142.0*; MEKK2mut PB1 HTS: 1.0; MEKK2wt PB1 HTS: 111.0; Arr AP2 block: -9.1; MEKK2wt confirm: 90.0; MEKK2mut-MEK5: -10.0; MEKK3-MEK5 inh: 92.0

Results for Cc1cc(N/N=C/c2ccccc2)nc(NCc2ccccc2)n1 ?
MEKK3 PB1 HTS: 107.0; MEKK2mut PB1 HTS: 32.0; MEKK2wt PB1 HTS: 175.0*; Arr AP2 block: -8.8; MEKK2wt confirm: 153.0; MEKK2mut-MEK5: 31.0; MEKK3-MEK5 inh: 111.0

Results for Cc1ccccc1-n1nnnc1SCC(=O)c1c(N)n(C2CC2)c(=O)[nH]c1=O ?
Arr AP2 block: -19.6

What do the screens show for `CC(C)(C)NCc1cc(Cl)ccc1OCc1ccccc1F`?
MEKK3 PB1 HTS: 75.0*[inhibitor]; MEKK2mut PB1 HTS: -22.0; MEKK2wt PB1 HTS: 70.0; Arr AP2 block: -4.8; MEKK2wt confirm: 101.0; MEKK2mut-MEK5: 0.0; MEKK3-MEK5 inh: 99.0

Results for Cc1ccc(/C=N\NC(=O)c2ccc3c(c2)OCO3)o1 ?
MEKK3 PB1 HTS: 98.0; MEKK2mut PB1 HTS: -1.0; MEKK2wt PB1 HTS: 99.0; Arr AP2 block: 20.6

Results for O=c1c([N+](=O)[O-])c(N2CCCCCC2)c2ccccc2n1-c1ccccc1 ?
MEKK3 PB1 HTS: 49.0*[inhibitor]; Arr AP2 block: 3.1; MEKK2wt confirm: 101.0; MEKK2mut-MEK5: 1.0; MEKK3-MEK5 inh: 105.0

How did C[C@H](CO)N1C[C@H](C)[C@@H](CN(C)S(=O)(=O)c2ccc(F)cc2)Oc2ccc(NC(=O)Nc3ccccc3)cc2C1=O do in these assays?
Arr AP2 block: -5.2

Results for Cc1ccc(C(=O)NCC(=O)Nc2cccc(C(F)(F)F)c2)cc1 ?
MEKK3 PB1 HTS: 104.0; MEKK2mut PB1 HTS: 1.0; MEKK2wt PB1 HTS: 106.0; Arr AP2 block: -2.7

How did CCC(=O)N[C@@H]1CC(C(C)(C)NC(=O)CC)CC=C1C (stereo not given in full) do in these assays?
MEKK3 PB1 HTS: 2.0*[inhibitor]; MEKK2mut PB1 HTS: -21.0; MEKK2wt PB1 HTS: 1.0*[inhibitor]; Arr AP2 block: 11.7; MEKK2wt confirm: 105.0; MEKK2mut-MEK5: 3.0; MEKK3-MEK5 inh: 101.0

How did COc1ccc(Cl)cc1C(=O)NCC(=O)OCc1ccccc1 do in these assays?
Arr AP2 block: -0.1
